Test results reported in ChEMBL document CHEMBL1641479, “2-Substituted (S)-2-(3,3-dimethyl-1-oxo-10,10a-dihydroimidazo[1,5-b]isoquinolin-2(1H,3H,5H)-yl)acetic acids: Conformational prediction, synthesis, anti-thrombotic and vasodilative evaluation” (Bioorg Med Chem, 2011).
Where “and” joins values, the source holds several entries; their conditions need not be identical. Equal entries are not always repeated.

How the values were obtained:
[1] = Antiplatelet activity against pig platelet assessed as inhibition of ADP-induced platelet aggregation by spectrophotometry; format: functional, cell-based; details: Sus scrofa
In short: (§1)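 Pig blood (six pigs) spun 1000 rpm 10 min for PRP, then 1500 rpm 10 min for PPP; PRP adjusted to 2×10^8 platelets/mL with autologous PPP. Compound (final 100 µM to 1 nM, diluted in NS from DMSO/NS stock) or NS added, then inducer at final PAF 0.1 µM, ADP 10 µM, AA 350 µM or thrombin 0.1 U/mL.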

[2] = Antiplatelet activity against pig platelet assessed as inhibition of arachidonic acid-induced platelet aggregation by spectrophotometry; format: functional, cell-based; details: Sus scrofa; in short: as §1
[3] = Antiplatelet activity against pig platelet assessed as inhibition of PAF-induced platelet aggregation by spectrophotometry; format: functional, cell-based; details: Sus scrofa; in short: as §1
[4] = Antiplatelet activity against pig platelet assessed as inhibition of thrombin-induced platelet aggregation by spectrophotometry; format: functional, cell-based; details: Sus scrofa; in short: as §1
Rattus norvegicus [5] = experiment: Antithrombotic activity in Wistar rat assessed as thrombus weight at 10 nmol/kg, iv (reference value: 24.09 +/- 2.33 mg); format: functional
Rattus norvegicus [6] = experiment: Antithrombotic activity in Wistar rat assessed as thrombus weight at 100 nmol/kg, iv (reference value: 22.09 +/- 3.33 mg); format: functional
Rattus norvegicus [7] = experiment: Antithrombotic activity in Wistar rat assessed as thrombus weight at 1 nmol/kg, iv (reference value: 22.09 +/- 3.33 mg); format: functional
Rattus norvegicus [8] = experiment: Antithrombotic activity in iv dosed Wistar rat assessed as decrease in thrombus weight; format: functional, organism-based
Aorta = experiment: Inhibition of noradrenaline-induced contraction in Wistar rat thoracic aortic ring assessed as vasorelaxant activity at 300 uM treated after noradrenaline challenge; format: functional; design: scale not given: the % may be the effect or the level left
In short: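 Male Wistar rats, 250–300 g, were decapitated and aortic strips were mounted in 37 °C Krebs solution (pH 7.4) gassed with 95% O2/5% CO2, connected to a tension transducer. Strips were contracted with 59 µM noradrenaline, washed, stabilised 30 min, then re-contracted with 59 µM noradrenaline. At peak contraction, compound in ethanol or ethanol alone was added and relaxation was recorded.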

Rattus norvegicus [9] = experiment: Antithrombotic activity in Wistar rat assessed as thrombus weight at 167 umol/kg, iv (reference value: 24.09 +/- 2.33 mg); format: functional
Rattus norvegicus [10] = experiment: Antithrombotic activity in Wistar rat assessed as thrombus weight at 167 umol/kg, iv (reference value: 25.99 +/- 2.41 mg); format: functional
Rattus norvegicus [11] = experiment: Antithrombotic activity in Wistar rat assessed as thrombus weight at 15 umol/kg, iv (reference value: 28.54 +/- 2.62 mg); format: functional
Rattus norvegicus [12] = experiment: Antithrombotic activity in Wistar rat assessed as thrombus weight at 167 umol/kg, iv (reference value: 28.54 +/- 2.62 mg); format: functional
[13] = Antiplatelet activity against pig platelet assessed as inhibition of ADP-induced platelet aggregation at 10 uM by spectrophotometry; format: functional; details: Sus scrofa; in short: as §1
[14] = Antiplatelet activity against pig platelet assessed as inhibition of arachidonic acid-induced platelet aggregation at 10 uM by spectrophotometry; format: functional; details: Sus scrofa; in short: as §1
[15] = Antiplatelet activity against pig platelet assessed as inhibition of PAF-induced platelet aggregation at 10 uM by spectrophotometry; format: functional; details: Sus scrofa; in short: as §1
[16] = Antiplatelet activity against pig platelet assessed as inhibition of thrombin-induced platelet aggregation at 10 uM by spectrophotometry; format: functional; details: Sus scrofa; in short: as §1
Rattus norvegicus [17] = experiment: Antithrombotic activity in Wistar rat assessed as thrombus weight at 15 umol/kg, iv (reference value: 24.09 +/- 2.33 mg); format: functional
Rattus norvegicus [18] = experiment: Antithrombotic activity in Wistar rat assessed as thrombus weight at 15 umol/kg, iv (reference value: 25.99 +/- 2.41 mg); format: functional

| SMILES | IC50 [1] | IC50 [2] | IC50 [3] | IC50 [4] | Activity (Rattus norvegicus [5]) | Activity (Aorta) | other results |
| --- | --- | --- | --- | --- | --- | --- | --- |
| CC(C)C[C@@H](C(=O)O)N1C(=O)[C@@H]2Cc3ccccc3CN2C1(C)C | 171 nM | 287 nM | 515 nM | 599 nM | 12.99 mg and 13.79 mg | 30.14% | Activity (Rattus norvegicus [6]): 10.02 mg; Activity (Rattus norvegicus [7]): 20.67 mg; inhibition (Rattus norvegicus [8]): Dose-dependent effect |
| CC(=O)Oc1ccccc1C(=O)O [ASPIRIN] | – | – | – | – | – | – | Activity (Rattus norvegicus [9]): 13.22 mg; Activity (Rattus norvegicus [10]): 15.01 mg; Activity (Rattus norvegicus [11]): 27.6 mg; Activity (Rattus norvegicus [12]): 13.22 mg |
| CCC(C)[C@@H](C(=O)O)N1C(=O)[C@@H]2Cc3ccccc3CN2C1(C)C (some centres not stated) | 158 nM | 271 nM | 486 nM | 565 nM | 12.99 mg | 34.29% | – |
| CC1(C)N2Cc3ccccc3C[C@H]2C(=O)N1[C@@H](Cc1ccccc1)C(=O)O | 163 nM | 277 nM | 496 nM | 578 nM | 13.27 mg | 26.61% | – |
| CC1(C)N2Cc3ccccc3C[C@H]2C(=O)N1[C@@H](Cc1ccc(O)cc1)C(=O)O | 273 nM | 420 nM | 752 nM | 875 nM | 20.1 mg | 1.59% | – |
| CC1(C)N(CC(=O)O)C(=O)[C@@H]2Cc3ccccc3CN21 | 173 nM | 290 nM | 519 nM | 604 nM | 14.39 mg and 13.89 mg | 21.11% | – |
| C[C@@H](C(=O)O)N1C(=O)[C@@H]2Cc3ccccc3CN2C1(C)C | 200 nM | 324 nM | 576 nM | 677 nM | 15.45 mg | 8.41% | – |
| CC1(C)N2Cc3ccccc3C[C@H]2C(=O)N1[C@@H](CCCCN)C(=O)O | 191 nM | 313 nM | 561 nM | 652 nM | 14.98 mg | 12.01% | – |
| CC1(C)N2Cc3ccccc3C[C@H]2C(=O)N1[C@@H](CCCNC(=N)N)C(=O)O | 159 nM | 271 nM | 486 nM | 567 nM | 13.01 mg | 32.58% | – |
| O=C(O)[C@@H]1Cc2ccccc2CN1 | 542 nM | 481 nM | 944 nM | 980 nM | – | – | inhibition at 10 µM [13]: 10.7%; inhibition at 10 µM [14]: 10.4%; inhibition at 10 µM [15]: 13.5%; inhibition at 10 µM [16]: 14.5%; Activity (Rattus norvegicus [17]): 22.01 mg; Activity (Rattus norvegicus [18]): 22.22 mg |
| CC(O)[C@@H](C(=O)O)N1C(=O)[C@@H]2Cc3ccccc3CN2C1(C)C (some centres not stated) | 207 nM | 335 nM | 600 nM | 698 nM | 16.04 mg | 9.98% | – |

Second part, led by results:

| IC50 [1] | IC50 [2] | IC50 [3] | IC50 [4] | SMILES | Activity (Rattus norvegicus [5]) | Activity (Aorta) | other results |
| --- | --- | --- | --- | --- | --- | --- | --- |
| 264 nM | 408 nM | 499 nM | 852 nM | CSCC[C@@H](C(=O)O)N1C(=O)[C@@H]2Cc3ccccc3CN2C1(C)C | 19.56 mg | 5.58% | – |
| 294 nM | 447 nM | 801 nM | 932 nM | CC1(C)N2Cc3ccccc3C[C@H]2C(=O)N1[C@@H](CC(=O)O)C(=O)O | 21.41 mg | 2.89% | – |
| 180 nM | 299 nM | 535 nM | 622 nM | CC1(C)N2Cc3ccccc3C[C@H]2C(=O)N1[C@@H](CS)C(=O)O | 14.36 mg | 16.57% | – |
| 182 nM | 302 nM | 541 nM | 629 nM | CC1(C)N2Cc3ccccc3C[C@H]2C(=O)N1[C@@H](CCC(N)=O)C(=O)O | 14.39 mg | 12.24% | – |
| 283 nM | 433 nM | 777 nM | 903 nM | CC1(C)N2Cc3ccccc3C[C@H]2C(=O)N1[C@@H](CC(N)=O)C(=O)O | 20.75 mg | 3.89% | – |
| 248 nM | 388 nM | 695 nM | 808 nM | CC1(C)N2Cc3ccccc3C[C@H]2C(=O)N1[C@@H](CCC(=O)O)C(=O)O | 18.57 mg | 4.33% | – |
